pIC50: −log10 of the molar value. Active and inactive are the calls of the source. The rule behind the calls is not given here.
What follows are molecules tested against T1, Prothrombin (Homo sapiens, UniProt P00734) (assay: Inhibition of human alpha-thrombin assessed as spectrozyme TH hydrolysis after 10 mins by spectrophotometric analysis). Details: read-out: IC50.
Summary of the method: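 Human α-thrombin (~5 nM initial) preincubated 10 min with inhibitor (4 μg/ml to 5 mg/ml stocks) at 25 °C. Buffer: 20 mM Tris-HCl pH 7.4, 100 mM NaCl, 2.5 mM CaCl2, 0.1% PEG 8000. Fractional residual activity fitted to logistic equation (Hill slope fixed at 1) for IC50 and efficacy ΔY.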

| SMILES | pIC50 |
| --- | --- |
| COc1cc2oc(C)c(C(=O)N3CCOCC3)c2cc1OS(=O)(=O)O | < 2.70 |
| CCOC(=O)c1c(C)oc2cc(OC(C)C)c(OS(=O)(=O)O)cc12 | 1.86 |
| C=CCOC(=O)c1c(C)oc2cc(OC)c(OS(=O)(=O)O)cc12 | < 2.52 |
| CCOC(=O)c1c(C)oc2cc(OCC)c(OS(=O)(=O)O)cc12 | 1.69 |
| COc1cc2oc(C)c(C(=O)OC(C)(C)C)c2cc1OS(=O)(=O)[O-].[Na+] | < 2.52 |
| CCOC(=O)c1c(C)oc2cc(OC(=O)N3CCOCC3)c(OS(=O)(=O)O)cc12 | < 1.60 |
| CCOC(=O)c1c(C)oc2cc(OC)c(OS(=O)(=O)O)cc12 | < 2.60 |
| CCOC(=O)c1c(CN2CCOCC2)oc2cc(OC)c(OS(=O)(=O)O)cc12 | < 2.15 |
| COc1cc2oc(C)c(C(=O)N3CCCCC3)c2cc1OS(=O)(=O)O | < 2.70 |
| COCCOC(=O)c1c(C)oc2cc(OC)c(OS(=O)(=O)O)cc12 | < 2.70 |
| COc1cc2oc(C)c(C(=O)N3CCOCC3)c2cc1OCc1oc2cc(OC)c(OS(=O)(=O)[O-])cc2c1C(=O)N1CCOCC1.[Na+] | < 2.15 |
| CCOC(=O)c1c(C)oc2cc(OCOC)c(OS(=O)(=O)[O-])cc12.[Na+] | < 1.80 |
| COC(=O)c1c(C)oc2cc(OC)c(OS(=O)(=O)O)cc12 | < 2.52 |

Stronger by pIC50, values ahead:

| pIC50 | SMILES |
| --- | --- |
| 3.12 | CCOC(=O)c1c(C)oc2cc(OCc3oc4cc(OC)c(OS(=O)(=O)O)cc4c3C(=O)OCC)c(OS(=O)(=O)O)cc12 |
| 3.28 | CCOC(=O)c1c(C)oc2cc(OC(=O)c3ccc(OC)cc3)c(OS(=O)(=O)[O-])cc12.[Na+] |
| 3.43 | COCCOC(=O)c1c(C)oc2cc(OC)c(OCc3oc4cc(OC)c(OS(=O)(=O)[O-])cc4c3C(=O)OCCOC)cc12.[Na+] |
| 3.43 | COc1cc2oc(C)c(C(=O)O)c2cc1OCc1oc2cc(OC)c(OS(=O)(=O)[O-])cc2c1C(=O)O.[Na+] |
| 3.44 | CCOC(=O)c1c(C)oc2cc(OC)c(OCc3oc4cc(OS(=O)(=O)O)c(OS(=O)(=O)O)cc4c3C(=O)OCC)cc12 |
| 3.89 | CCOC(=O)c1c(COc2cc3c(C(=O)OCC)c(CN4CCOCC4)oc3cc2OC)oc2cc(OC)c(OS(=O)(=O)O)cc12 |
| 3.92 | CCOC(=O)c1c(C)oc2cc(OCC)c(OCc3oc4cc(OCC)c(OS(=O)(=O)[O-])cc4c3C(=O)OCC)cc12.[Na+] |
| 4.22 | CCOC(=O)c1c(C)oc2cc(OC)c(OCc3oc4cc(OC)c(OS(=O)(=O)[O-])cc4c3C(=O)OCC)cc12.[Na+] |
| 4.43 | COC(=O)c1c(C)oc2cc(OC)c(OCc3oc4cc(OC)c(OS(=O)(=O)[O-])cc4c3C(=O)OC)cc12.[Na+] |
| 4.52 | CCOC(=O)c1c(C)oc2cc(OC(C)C)c(OCc3oc4cc(OC(C)C)c(OS(=O)(=O)O)cc4c3C(=O)OCC)cc12 |
| 5.14 | COc1cc2oc(C)c(C(=O)OC(C)(C)C)c2cc1OCc1oc2cc(OC)c(OS(=O)(=O)[O-])cc2c1C(=O)OC(C)(C)C.[Na+] |

Same assay, conditions: read-out: pIC50 (converted)

| IC50 [µM] | SMILES |
| --- | --- |
| 37.2 | COC(=O)c1c(C)oc2cc(OC)c(OCc3oc4cc(OC)c(OS(=O)(=O)[O-])cc4c3C(=O)OC)cc12.[Na+] |
| 20000 | CCOC(=O)c1c(C)oc2cc(OCC)c(OS(=O)(=O)O)cc12 |
| 7.24 | COc1cc2oc(C)c(C(=O)OC(C)(C)C)c2cc1OCc1oc2cc(OC)c(OS(=O)(=O)[O-])cc2c1C(=O)OC(C)(C)C.[Na+] |
| 759 | CCOC(=O)c1c(C)oc2cc(OCc3oc4cc(OC)c(OS(=O)(=O)O)cc4c3C(=O)OCC)c(OS(=O)(=O)O)cc12 |
| 129 | CCOC(=O)c1c(COc2cc3c(C(=O)OCC)c(CN4CCOCC4)oc3cc2OC)oc2cc(OC)c(OS(=O)(=O)O)cc12 |
| 363 | CCOC(=O)c1c(C)oc2cc(OC)c(OCc3oc4cc(OS(=O)(=O)O)c(OS(=O)(=O)O)cc4c3C(=O)OCC)cc12 |

Each molecule was assayed against T1, Prothrombin (assay: Non-competitive inhibition of human alpha-thrombin assessed as spectrozyme TH hydrolysis at 1.5 to 30 uM by Michaelis-Menten equation analysis). Details: not given.
Summary of the method: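 Spectrozyme TH (10 to 600 μM) hydrolysed by 5–10 nM human thrombin at fixed inhibitor levels (0–30 μM) in 20 mM Tris-HCl pH 7.4, 37 °C. Initial rate taken from linear A405 rise with under 10% substrate consumption. KM and VMAX obtained by fitting the Michaelis-Menten equation.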

| inhibition | SMILES |
| --- | --- |
| Active | CCOC(=O)c1c(C)oc2cc(OC)c(OCc3oc4cc(OC)c(OS(=O)(=O)[O-])cc4c3C(=O)OCC)cc12.[Na+] |

What follows are molecules tested on Plasma (assay: Anticoagulant activity in human plasma assessed as concentration required to double the activated partial thromboplastin time). Details: not given.
Format: functional

| SMILES | 2aPTT [µM] |
| --- | --- |
| COC(=O)c1c(C)oc2cc(OC)c(OCc3oc4cc(OC)c(OS(=O)(=O)[O-])cc4c3C(=O)OC)cc12.[Na+] | >1000 |
| CCOC(=O)c1c(C)oc2cc(OC)c(OCc3oc4cc(OC)c(OS(=O)(=O)[O-])cc4c3C(=O)OCC)cc12.[Na+] | 740 |
| COc1cc2oc(C)c(C(=O)OC(C)(C)C)c2cc1OCc1oc2cc(OC)c(OS(=O)(=O)[O-])cc2c1C(=O)OC(C)(C)C.[Na+] | 355 |
| COc1cc2oc(C)c(C(=O)OC(C)(C)C)c2cc1OS(=O)(=O)[O-].[Na+] | >2000 |
| CCOC(=O)c1c(C)oc2cc(OC(=O)c3ccc(OC)cc3)c(OS(=O)(=O)[O-])cc12.[Na+] | 1250 |
| COc1cc2oc(C)c(C(=O)O)c2cc1OCc1oc2cc(OC)c(OS(=O)(=O)[O-])cc2c1C(=O)O.[Na+] | >1000 |
| CCOC(=O)c1c(C)oc2cc(OCC)c(OCc3oc4cc(OCC)c(OS(=O)(=O)[O-])cc4c3C(=O)OCC)cc12.[Na+] | 530 |
| COc1cc2oc(C)c(C(=O)N3CCOCC3)c2cc1OCc1oc2cc(OC)c(OS(=O)(=O)[O-])cc2c1C(=O)N1CCOCC1.[Na+] | >1000 |
| COCCOC(=O)c1c(C)oc2cc(OC)c(OCc3oc4cc(OC)c(OS(=O)(=O)[O-])cc4c3C(=O)OCCOC)cc12.[Na+] | >1000 |
| CCOC(=O)c1c(C)oc2cc(OCOC)c(OS(=O)(=O)[O-])cc12.[Na+] | >1200 |

These molecules were tested on Plasma (assay: Anticoagulant activity in human plasma assessed as concentration required to double the prothrombin time). Details: not given.
Format: functional
Summary of the method: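 One-stage recalcification PT on a fibrometer. 10 μL inhibitor brought to 100 μL with citrated human plasma, incubated 30 s at 37 °C, then 200 μL prewarmed thromboplastin added and clotting time recorded. Deionized water gave baseline clotting time. Duplicates; concentration doubling PT read from clotting time versus concentration.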

| SMILES | 2PT [µM] |
| --- | --- |
| COC(=O)c1c(C)oc2cc(OC)c(OCc3oc4cc(OC)c(OS(=O)(=O)[O-])cc4c3C(=O)OC)cc12.[Na+] | 850 |
| CCOC(=O)c1c(C)oc2cc(OC)c(OCc3oc4cc(OC)c(OS(=O)(=O)[O-])cc4c3C(=O)OCC)cc12.[Na+] | 2100 |
| CCOC(=O)c1c(C)oc2cc(OC(=O)c3ccc(OC)cc3)c(OS(=O)(=O)[O-])cc12.[Na+] | 1200 |
